Experimental data pooled from the literature.
Lines come from different studies, so protocols differ.
Read-out: enzyme activity
Mode: inhibitor
RET: Proto-oncogene tyrosine-protein kinase receptor Ret (RET, Homo sapiens, UniProt P07949)
RET V804L: Proto-oncogene tyrosine-protein kinase receptor Ret (RET, Homo sapiens, UniProt P07949, V804L)
RET Y791F: Proto-oncogene tyrosine-protein kinase receptor Ret (RET, Homo sapiens, UniProt P07949, Y791F)

SMILES | target | method | tested at | inhibition
CNCc1ccc(-c2cc(-c3nc(-c4ccc(S(=O)(=O)C(C)C)cc4)cnc3N)on2)cc1 | RET | – | 0.4 µM | 22%
C=CC(=O)Nc1cc(Nc2nccc(Nc3cc(Cl)c(F)cc3C(C)(C)O)n2)c(OC)cc1N1CC[C@@H](N(C)C)C1 | RET V804L | – | 1 µM | 8%
CNC(=O)c1cc2c(Oc3ccc(NC(=O)C4(C(=O)Nc5ccc(F)cc5)CC4)cc3)ccnc2cc1OC | RET | radiometric | 1 µM | 98%
COc1cc2ncnc(Nc3ccc(Oc4ccccc4)c(C)c3C)c2cc1OC | RET V804L | – | 1 µM | 2%
CC/C(=N\NC(=O)NCc1cccc(O)c1)c1ccc(O)c(C)c1O | Proto-oncogene tyrosine-protein kinase receptor Ret (RET, Homo sapiens, UniProt P07949, M918T) | – | 0.1 µM | 1.1%
COc1cc(-c2cc(-c3ccc(N4CCNCC4)cc3)cnc2N)cc(OC)c1OC | RET Y791F | – | 0.1 µM | 3%
CCCS(=O)(=O)Nc1ccc(F)c(C(=O)c2c[nH]c3ncc(-c4ccc(Cl)cc4)cc23)c1F | RET | – | 1 µM | < 10%
COc1cc2ncnc(Nc3ccc(Oc4ccccc4)cc3C)c2cc1OC | RET Y791F | – | 1 µM | 36%
